Data taken from ChEMBL document CHEMBL3352188, “Synthesis, antimicrobial and molecular docking studies of enantiomerically pure N-alkylated β-amino alcohols from phenylpropanolamines” (2014).

Columns and labels:
[1] = test system: Pseudomonas aeruginosa; experiment: Antimicrobial activity against Pseudomonas aeruginosa MTCC 741 at 1 mg/disc after 24 hrs by disc diffusion assay; type: functional
Procedure, shortened: (§1)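 Disc diffusion on Mueller Hinton agar. Inoculum was grown in MHB for 24 h at 37 °C, swabbed onto the plates and dried for 10 min. Discs with 1 mg compound were left 30 min at room temperature for diffusion, then incubated at 37 °C for 24 h. Inhibition zone was read in mm; run twice. Solvent was the negative control, streptomycin the positive control.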

[2] = test system: Candida albicans; experiment: Antimicrobial activity against Candida albicans MTCC 227 at 1 mg/disc after 24 hrs by disc diffusion assay; type: functional
[3] = test system: Malassezia pachydermatis; experiment: Antimicrobial activity against Malassezia pachydermatis at 1 mg/disc after 24 hrs by disc diffusion assay; type: functional
[4] = test system: Bacillus subtilis; experiment: Antimicrobial activity against Bacillus subtilis MTCC 441 after 24 hrs by two fold dilution method; type: functional; details: MTCC 441, 24 h
Procedure, shortened: (§2)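 Broth two-fold serial dilution in 96-well plates from 1000 to 7.81 µg/mL, compound in DMSO (2%). Inoculum was grown in MHB for 24 h at 37 °C; plates were incubated 24 h at 37 °C. 5 µL of broth was spotted onto MHA; MIC was the lowest concentration with no visible growth on agar. Streptomycin was the positive control.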

[5] = test system: Micrococcus luteus; experiment: Antimicrobial activity against Micrococcus luteus MTCC 106 after 24 hrs by two fold dilution method; type: functional; details: MTCC 106, 24 h; procedure, shortened: as §2
[6] = test system: Klebsiella aerogenes; experiment: Antimicrobial activity against Enterobacter aerogenes MTCC 111 after 24 hrs by two fold dilution method; type: functional; details: MTCC 111, 24 h; procedure, shortened: as §2
[7] = test system: Staphylococcus aureus; experiment: Antimicrobial activity against Staphylococcus aureus MTCC 96 after 24 hrs by two fold dilution method; type: functional; details: MTCC 96, 24 h; procedure, shortened: as §2
[8] = test system: Salmonella typhimurium; experiment: Antimicrobial activity against Salmonella typhimurium MTCC 1251 after 24 hrs by two fold dilution method; type: functional, Salmonella enterica subsp. enterica serovar Typhimurium; details: Salmonella enterica, MTCC 1251, 24 h; procedure, shortened: as §2
[9] = test system: Klebsiella pneumoniae; experiment: Antimicrobial activity against Klebsiella pneumoniae MTCC 109 after 24 hrs by two fold dilution method; type: functional; details: MTCC 109, 24 h; procedure, shortened: as §2
[10] = test system: Proteus vulgaris; experiment: Antimicrobial activity against Proteus vulgaris MTCC 1771 after 24 hrs by two fold dilution method; type: functional; details: MTCC 1771, 24 h; procedure, shortened: as §2
[11] = test system: Staphylococcus aureus; experiment: Antimicrobial activity against methicillin-resistant Staphylococcus aureus MTCC 96 after 24 hrs by two fold dilution method; type: functional; details: MTCC 96, 24 h; procedure, shortened: as §2
[12] = test system: Salmonella enterica subsp. enterica serovar Paratyphi B; experiment: Antimicrobial activity against Salmonella paratyphi B after 24 hrs by two fold dilution method; type: functional; procedure, shortened: as §2
[13] = test system: Shigella flexneri; experiment: Antimicrobial activity against Shigella flexneri MTCC 1457 after 24 hrs by two fold dilution method; type: functional; details: MTCC 1457, 24 h; procedure, shortened: as §2
[14] = test system: Pseudomonas aeruginosa; experiment: Antimicrobial activity against Pseudomonas aeruginosa MTCC 741 after 24 hrs by two fold dilution method; type: functional; details: MTCC 741, 24 h; procedure, shortened: as §2
[15] = test system: Candida albicans; experiment: Antimicrobial activity against Candida albicans MTCC 227 after 48 to 72 hrs by two fold dilution method; type: functional
Procedure, shortened: (§3)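 Yeast was grown in Sabouraud dextrose broth at 28 °C for 48 h and tested per CLSI reference methods. Two-fold serial dilutions from 1000 to 7.81 µg/mL, compound in DMSO (2%), in 96-well plates, incubated 48–72 h at 28 °C. MIC was the lowest concentration with no visible fungal growth. Ketoconazole was the positive control.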

[16] = test system: Malassezia pachydermatis; experiment: Antimicrobial activity against Malassezia pachydermatis after 48 to 72 hrs by two fold dilution method; type: functional; procedure, shortened: as §3
[17] = test system: Bacillus subtilis; experiment: Bactericidal activity against Bacillus subtilis MTCC 441 after 24 hrs by two fold dilution method; type: functional; details: MTCC 441, 24 h
Procedure, shortened: (§4)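 Tubes held 5 mL MHB with two-fold dilutions from 1000 to 7.81 µg/mL and were inoculated with 5 × 10^5 to 1 × 10^6 cells in 0.1 mL MHB, incubated without shaking. Turbidity was checked at 20 h, tubes vortexed and re-incubated 4 h.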

[18] = test system: Micrococcus luteus; experiment: Bactericidal activity against Micrococcus luteus MTCC 106 after 24 hrs by two fold dilution method; type: functional; details: MTCC 106, 24 h; procedure, shortened: as §4
[19] = test system: Klebsiella aerogenes; experiment: Bactericidal activity against Enterobacter aerogenes MTCC 111 after 24 hrs by two fold dilution method; type: functional; details: MTCC 111, 24 h; procedure, shortened: as §4
[20] = test system: Staphylococcus aureus; experiment: Bactericidal activity against Staphylococcus aureus MTCC 96 after 24 hrs by two fold dilution method; type: functional; details: MTCC 96, 24 h; procedure, shortened: as §4
[21] = test system: Salmonella typhimurium; experiment: Bactericidal activity against Salmonella typhimurium MTCC 1251 after 24 hrs by two fold dilution method; type: functional, Salmonella enterica subsp. enterica serovar Typhimurium; details: Salmonella enterica, MTCC 1251, 24 h; procedure, shortened: as §4
[22] = test system: Klebsiella pneumoniae; experiment: Bactericidal activity against Klebsiella pneumoniae MTCC 109 after 24 hrs by two fold dilution method; type: functional; details: MTCC 109, 24 h; procedure, shortened: as §4
[23] = test system: Proteus vulgaris; experiment: Bactericidal activity against Proteus vulgaris MTCC 1771 after 24 hrs by two fold dilution method; type: functional; details: MTCC 1771, 24 h; procedure, shortened: as §4
[24] = test system: Staphylococcus aureus; experiment: Bactericidal activity against methicillin-resistant Staphylococcus aureus MTCC 96 after 24 hrs by two fold dilution method; type: functional; details: MTCC 96, 24 h; procedure, shortened: as §4
[25] = test system: Salmonella enterica subsp. enterica serovar Paratyphi B; experiment: Bactericidal activity against Salmonella paratyphi B after 24 hrs by two fold dilution method; type: functional; procedure, shortened: as §4
[26] = test system: Shigella flexneri; experiment: Bactericidal activity against Shigella flexneri MTCC 1457 after 24 hrs by two fold dilution method; type: functional; details: MTCC 1457, 24 h; procedure, shortened: as §4
[27] = test system: Pseudomonas aeruginosa; experiment: Bactericidal activity against Pseudomonas aeruginosa MTCC 741 after 24 hrs by two fold dilution method; type: functional; details: MTCC 741, 24 h; procedure, shortened: as §4
[28] = test system: Candida albicans; experiment: Fungicidal activity against Candida albicans MTCC 227 after 48 to 72 hrs by two fold dilution method; type: functional
[29] = test system: Malassezia pachydermatis; experiment: Fungicidal activity against Malassezia pachydermatis after 48 to 72 hrs by two fold dilution method; type: functional
[30] = test system: Bacillus subtilis; experiment: Antimicrobial activity against Bacillus subtilis MTCC 441 at 1 mg/disc after 24 hrs by disc diffusion assay; type: functional; procedure, shortened: as §1
[31] = test system: Micrococcus luteus; experiment: Antimicrobial activity against Micrococcus luteus MTCC 106 at 1 mg/disc after 24 hrs by disc diffusion assay; type: functional; procedure, shortened: as §1
[32] = test system: Klebsiella aerogenes; experiment: Antimicrobial activity against Enterobacter aerogenes MTCC 111 at 1 mg/disc after 24 hrs by disc diffusion assay; type: functional; procedure, shortened: as §1
[33] = test system: Staphylococcus aureus; experiment: Antimicrobial activity against Staphylococcus aureus MTCC 96 at 1 mg/disc after 24 hrs by disc diffusion assay; type: functional; procedure, shortened: as §1
[34] = test system: Salmonella typhimurium; experiment: Antimicrobial activity against Salmonella typhimurium MTCC 1251 at 1 mg/disc after 24 hrs by disc diffusion assay; type: functional, Salmonella enterica subsp. enterica serovar Typhimurium; procedure, shortened: as §1
[35] = test system: Klebsiella pneumoniae; experiment: Antimicrobial activity against Klebsiella pneumoniae MTCC 109 at 1 mg/disc after 24 hrs by disc diffusion assay; type: functional; procedure, shortened: as §1
[36] = test system: Proteus vulgaris; experiment: Antimicrobial activity against Proteus vulgaris MTCC 1771 at 1 mg/disc after 24 hrs by disc diffusion assay; type: functional; procedure, shortened: as §1
[37] = test system: Staphylococcus aureus; experiment: Antimicrobial activity against […] Staphylococcus aureus MTCC 96 at 1 mg/disc after 24 hrs by disc diffusion assay; type: functional; procedure, shortened: as §1
[38] = test system: Salmonella enterica subsp. enterica serovar Paratyphi B; experiment: Antimicrobial activity against Salmonella paratyphi B at 1 mg/disc after 24 hrs by disc diffusion assay; type: functional; procedure, shortened: as §1
[39] = test system: Shigella flexneri; experiment: Antimicrobial activity against Shigella flexneri MTCC 1457 at 1 mg/disc after 24 hrs by disc diffusion assay; type: functional; procedure, shortened: as §1

Row | SMILES | inhibition zone (IZ) [1] [mm] | inhibition zone (IZ) [2] [mm] | inhibition zone (IZ) [3] [mm] | MIC [4] [µg/mL] | MIC [5] [µg/mL] | MIC [6] [µg/mL] | MIC [7] [µg/mL] | MIC [8] [µg/mL] | MIC [9] [µg/mL] | MIC [10] [µg/mL] | MIC [11] [µg/mL] | MIC [12] [µg/mL] | MIC [13] [µg/mL] | MIC [14] [µg/mL] | MIC [15] [µg/mL] | MIC [16] [µg/mL] | MBC [17] [µg/mL] | MBC [18] [µg/mL] | MBC [19] [µg/mL] | MBC [20] [µg/mL] | other results
1 | C[C@H](N[C@H](C)[C@@H](O)c1ccccc1)c1ccccc1.Cl | 10 | 15 | 14 | 62.5 | 125 | 125 | 125 | 250 | 125 | 250 | 125 | 250 | 250 | 250 | 125 | 125 | 62.5 | 125 | 250 | 250 | MBC [21]: 250 µg/mL; MBC [22]: 250 µg/mL; MBC [23]: 500 µg/mL; MBC [24]: 125 µg/mL; MBC [25]: 500 µg/mL; MBC [26]: 500 µg/mL; MBC [27]: 500 µg/mL; MFC [28]: 125 µg/mL; MFC [29]: 125 µg/mL; inhibition zone (IZ) [30]: 16 mm; inhibition zone (IZ) [31]: 15 mm; inhibition zone (IZ) [32]: 14 mm; inhibition zone (IZ) [33]: 15 mm; inhibition zone (IZ) [34]: 12 mm; inhibition zone (IZ) [35]: 15 mm; inhibition zone (IZ) [36]: 13 mm; inhibition zone (IZ) [37]: 14 mm; inhibition zone (IZ) [38]: 13 mm; inhibition zone (IZ) [39]: 12 mm
2 | COc1ccc([C@@H](C)N[C@@H](C)[C@H](O)c2ccccc2)cc1.Cl | 15 | 17 | 18 | 125 | 125 | 125 | 125 | 250 | 62.5 | 62.5 | 125 | 125 | 31.2 | 125 | 62.5 | 62.5 | 250 | 250 | 125 | 250 | MBC [21]: 500 µg/mL; MBC [22]: 125 µg/mL; MBC [23]: 62.5 µg/mL; MBC [24]: 250 µg/mL; MBC [25]: 125 µg/mL; MBC [26]: 31.2 µg/mL; MBC [27]: 250 µg/mL; MFC [28]: 62.5 µg/mL; MFC [29]: 62.5 µg/mL; inhibition zone (IZ) [30]: 14 mm; inhibition zone (IZ) [31]: 15 mm; inhibition zone (IZ) [32]: 14 mm; inhibition zone (IZ) [33]: 15 mm; inhibition zone (IZ) [34]: 13 mm; inhibition zone (IZ) [35]: 18 mm; inhibition zone (IZ) [36]: 17 mm; inhibition zone (IZ) [37]: 15 mm; inhibition zone (IZ) [38]: 16 mm; inhibition zone (IZ) [39]: 18 mm
